Reference: ChEMBL document CHEMBL1770123, “SPF32629A and SPF32629B: enantioselective synthesis, determination of absolute configuration, cytotoxicity and antibacterial evaluation” (Eur J Med Chem, 2011)
Converted amounts (≈) assume the structure as drawn.

How the values were obtained:
Chymase = molecular target: T1, Chymase (Homo sapiens, UniProt P23946); experiment: Inhibition of human chymase
T1 sequence (P23946 whole entry): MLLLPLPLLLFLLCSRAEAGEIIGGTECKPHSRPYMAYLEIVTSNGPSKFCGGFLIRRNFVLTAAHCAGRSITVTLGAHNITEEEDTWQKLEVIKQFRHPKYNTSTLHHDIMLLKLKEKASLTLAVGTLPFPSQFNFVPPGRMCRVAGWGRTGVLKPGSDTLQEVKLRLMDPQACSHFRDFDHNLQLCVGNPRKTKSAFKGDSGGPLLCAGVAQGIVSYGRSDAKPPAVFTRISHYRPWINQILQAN

[1] = Inhibition of human elastase
Escherichia coli [2] = experiment: Antimicrobial activity against Escherichia coli at 500 ug/disc after 24 hrs by disc diffusion method; type: functional; details: read-out: DIZ
Escherichia coli [3] = experiment: Antimicrobial activity against Escherichia coli at 1000 ug/disc after 24 hrs by disc diffusion method; type: functional; details: read-out: DIZ
Bacillus subtilis [4] = experiment: Antimicrobial activity against Bacillus subtilis at 500 ug/disc after 24 hrs by disc diffusion method; type: functional; details: read-out: DIZ
Bacillus subtilis [5] = experiment: Antimicrobial activity against Bacillus subtilis at 1000 ug/disc after 24 hrs by disc diffusion method; type: functional; details: read-out: DIZ
[6] = system: Staphylococcus epidermidis; experiment: Antimicrobial activity against Staphylococcus epidermidis at 500 ug/disc after 24 hrs by disc diffusion method; type: functional; details: read-out: DIZ
[7] = system: Staphylococcus epidermidis; experiment: Antimicrobial activity against Staphylococcus epidermidis at 1000 ug/disc after 24 hrs by disc diffusion method; type: functional; details: read-out: DIZ
Klebsiella pneumoniae [8] = experiment: Antimicrobial activity against Klebsiella pneumoniae at 500 ug/disc after 24 hrs by disc diffusion method; type: functional; details: read-out: DIZ
Klebsiella pneumoniae [9] = experiment: Antimicrobial activity against Klebsiella pneumoniae at 1000 ug/disc after 24 hrs by disc diffusion method; type: functional; details: read-out: DIZ
Listeria monocytogenes [10] = experiment: Antimicrobial activity against Listeria monocytogenes at 500 ug/disc after 24 hrs by disc diffusion method; type: functional; details: read-out: DIZ
Listeria monocytogenes [11] = experiment: Antimicrobial activity against Listeria monocytogenes at 1000 ug/disc after 24 hrs by disc diffusion method; type: functional; details: read-out: DIZ
Salmonella typhimurium [12] = experiment: Antimicrobial activity against Salmonella Typhimurium at 500 ug/disc after 24 hrs by disc diffusion method; type: functional, Salmonella enterica subsp. enterica serovar Typhimurium; details: Salmonella enterica, read-out: DIZ
Salmonella typhimurium [13] = experiment: Antimicrobial activity against Salmonella Typhimurium at 1000 ug/disc after 24 hrs by disc diffusion method; type: functional, Salmonella enterica subsp. enterica serovar Typhimurium; details: Salmonella enterica, read-out: DIZ
Staphylococcus aureus [14] = experiment: Antimicrobial activity against Staphylococcus aureus at 500 ug/disc after 24 hrs by disc diffusion method; type: functional; details: read-out: DIZ
Outline: (§1)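 Disc diffusion on 2.4% Mueller-Hinton agar inoculated with the strain. Paper discs 6 mm across were loaded with test compound and placed on the agar. Plates were incubated at 37 °C for 24 h. Read-out was the diameter of the inhibition zone in mm.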

Staphylococcus aureus [15] = experiment: Antimicrobial activity against Staphylococcus aureus at 1000 ug/disc after 24 hrs by disc diffusion method; type: functional; details: read-out: DIZ
Staphylococcus aureus [16] = experiment: Antimicrobial activity against methicillin-resistant Staphylococcus aureus strain 1 TB3G at 500 ug/disc after 24 hrs by disc diffusion method; type: functional; details: read-out: DIZ; outline: as §1
Staphylococcus aureus [17] = experiment: Antimicrobial activity against methicillin-resistant Staphylococcus aureus strain 1 TB3G at 1000 ug/disc after 24 hrs by disc diffusion method; type: functional; details: read-out: DIZ; outline: as §1
Staphylococcus aureus [18] = experiment: Antimicrobial activity against methicillin-resistant Staphylococcus aureus strain 2 TB4G at 500 ug/disc after 24 hrs by disc diffusion method; type: functional; details: read-out: DIZ; outline: as §1
Staphylococcus aureus [19] = experiment: Antimicrobial activity against methicillin-resistant Staphylococcus aureus strain 2 TB4G at 1000 ug/disc after 24 hrs by disc diffusion method; type: functional; details: read-out: DIZ; outline: as §1
Staphylococcus aureus [20] = experiment: Antimicrobial activity against methicillin-resistant Staphylococcus aureus strain 4 TB5G at 500 ug/disc after 24 hrs by disc diffusion method; type: functional; details: read-out: DIZ; outline: as §1
Staphylococcus aureus [21] = experiment: Antimicrobial activity against methicillin-resistant Staphylococcus aureus strain 4 TB5G at 1000 ug/disc after 24 hrs by disc diffusion method; type: functional; details: read-out: DIZ; outline: as §1
Escherichia coli [22] = experiment: Antimicrobial activity against Escherichia coli after 24 hrs by microdilution method; type: functional
Outline: (§2)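 Growth was judged by turbidity, and the MIC was taken as the minimum concentration giving the lowest growth. Amikacin served as reference.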

Bacillus subtilis [23] = experiment: Antimicrobial activity against Bacillus subtilis after 24 hrs by microdilution method; type: functional; outline: as §2
[24] = system: Staphylococcus epidermidis; experiment: Antimicrobial activity against Staphylococcus epidermidis after 24 hrs by microdilution method; type: functional; outline: as §2
Klebsiella pneumoniae [25] = experiment: Antimicrobial activity against Klebsiella pneumoniae after 24 hrs by microdilution method; type: functional; outline: as §2
Listeria monocytogenes [26] = experiment: Antimicrobial activity against Listeria monocytogenes after 24 hrs by microdilution method; type: functional; outline: as §2
Salmonella typhimurium [27] = experiment: Antimicrobial activity against Salmonella Typhimurium after 24 hrs by microdilution method; type: functional, Salmonella enterica subsp. enterica serovar Typhimurium; details: Salmonella enterica; outline: as §2
Staphylococcus aureus [28] = experiment: Antimicrobial activity against Staphylococcus aureus after 24 hrs by microdilution method; type: functional; outline: as §2
Staphylococcus aureus [29] = experiment: Antimicrobial activity against methicillin-resistant Staphylococcus aureus strain 1 TB3G after 24 hrs by microdilution method; type: functional
Outline: (§3)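 Growth was judged by turbidity. The MIC was taken as the lowest concentration giving the lowest growth.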

Staphylococcus aureus [30] = experiment: Antimicrobial activity against methicillin-resistant Staphylococcus aureus strain 2 TB4G after 24 hrs by microdilution method; type: functional; outline: as §3
Staphylococcus aureus [31] = experiment: Antimicrobial activity against methicillin-resistant Staphylococcus aureus strain 4 TB5G after 24 hrs by microdilution method; type: functional; outline: as §3
A549 [32] = experiment: Cytotoxicity against human A549 cells assessed as cell death at 1 ug after 48 hrs by MTT assay; type: functional
Outline: (§4)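 A549 cells were grown in DMEM with 2 mmol L-glutamine, 10% FBS, penicillin (50 IU/mL) and streptomycin, at 37 °C and 5% CO2. 1×10^4 cells/well were plated and treated 24 h later with compound diluted in medium for 48 h. Controls were DMSO-matched and untreated wells. MTT 0.4 mg/mL in PBS was added for 4 h in the dark, then DMSO for 4 h. A540 was read and reported as % live cells relative to untreated.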

A549 [33] = experiment: Cytotoxicity against human A549 cells assessed as cell death at 2 ug after 48 hrs by MTT assay; type: functional; outline: as §4
A549 [34] = experiment: Cytotoxicity against human A549 cells assessed as cell death at 5 ug after 48 hrs by MTT assay; type: functional; outline: as §4
A549 [35] = experiment: Cytotoxicity against human A549 cells assessed as cell death at 10 ug after 48 hrs by MTT assay; type: functional; outline: as §4
A549 [36] = experiment: Cytotoxicity against human A549 cells assessed as cell death at 25 ug after 48 hrs by MTT assay; type: functional; outline: as §4
A549 [37] = experiment: Cytotoxicity against human A549 cells after 48 hrs by MTT assay; type: functional, cell-based; details: A549, 48 h
Outline: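 A549 cells were kept in DMEM with 2 mM L-glutamine, 10% FBS, penicillin 50 IU/mL and streptomycin at 37 °C under 5% CO2. 1×10^4 cells per well were treated 24 h after seeding with compounds diluted in medium for 48 h. MTT (0.4 mg/mL in PBS) was added for 4 h in the dark, formazan was dissolved in DMSO for 4 h and absorbance read at 540 nm. Viability was expressed as % of untreated cells, and IC50 was derived.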

CC(C)CC(=O)OC(c1ccccc1)c1cc(O)c(C(=O)O)c(=O)[nH]1 (racemic)
IC50 (Chymase): 1.22 µM | IC50 [1]: 4.5 µg/mL (≈ 13 µM) | zone of inhibition at 500 µg/disc (Escherichia coli [2]): 8 mm | zone of inhibition at 1000 µg/disc (Escherichia coli [3]): 15 mm | zone of inhibition at 500 µg/disc (Bacillus subtilis [4]): 7 mm | zone of inhibition at 1000 µg/disc (Bacillus subtilis [5]): 13 mm | zone of inhibition at 500 µg/disc [6]: 8 mm | zone of inhibition at 1000 µg/disc [7]: 17 mm | zone of inhibition at 500 µg/disc (Klebsiella pneumoniae [8]): 12 mm | zone of inhibition at 1000 µg/disc (Klebsiella pneumoniae [9]): 21 mm | zone of inhibition at 500 µg/disc (Listeria monocytogenes [10]): 11 mm | zone of inhibition at 1000 µg/disc (Listeria monocytogenes [11]): 20 mm | zone of inhibition at 500 µg/disc (Salmonella typhimurium [12]): 9 mm | zone of inhibition at 1000 µg/disc (Salmonella typhimurium [13]): 20 mm | zone of inhibition at 500 µg/disc (Staphylococcus aureus [14]): 7 mm | zone of inhibition at 1000 µg/disc (Staphylococcus aureus [15]): 15 mm | zone of inhibition at 500 µg/disc (Staphylococcus aureus [16]): 5 mm | zone of inhibition at 1000 µg/disc (Staphylococcus aureus [17]): 10 mm | zone of inhibition at 500 µg/disc (Staphylococcus aureus [18]): 7 mm | zone of inhibition at 1000 µg/disc (Staphylococcus aureus [19]): 12 mm | zone of inhibition at 500 µg/disc (Staphylococcus aureus [20]): 6 mm | zone of inhibition at 1000 µg/disc (Staphylococcus aureus [21]): 12 mm | MIC (Escherichia coli [22]): 50 µg/mL (≈ 145 µM) | MIC (Bacillus subtilis [23]): 25 µg/mL (≈ 72.4 µM) | MIC [24]: > 100 µg/mL | MIC (Klebsiella pneumoniae [25]): 50 µg/mL (≈ 145 µM) | MIC (Listeria monocytogenes [26]): 50 µg/mL (≈ 145 µM) | MIC (Salmonella typhimurium [27]): > 100 µg/mL | MIC (Staphylococcus aureus [28]): > 100 µg/mL | MIC (Staphylococcus aureus [29]): > 100 µg/mL | MIC (Staphylococcus aureus [30]): > 100 µg/mL | MIC (Staphylococcus aureus [31]): > 100 µg/mL | Activity (A549 [32]): 7.07% | Activity (A549 [33]): 21.53% | Activity (A549 [34]): 44% | Activity (A549 [35]): 71.07% | Activity (A549 [36]): 81.53% | IC50 (A549 [37]): 11 µM
